Here are results for 16 compounds from PubChem BioAssay.

The nature of assay [1]: reducers of endogenous Her2 protein level, primary screen, SKBR3 breast tumor cells, AlphaScreen, ATP viability (AID 461).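 As to Her2 level: lower value means less Her2 protein in the cells.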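 As to viability: percent of carrier control wells set as 100% viability.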 Conditions: 18-24 h, measured here: SKBR3 viability, ATP luminescence, at 10 µM.
In assay [2] the target is Receptor tyrosine-protein kinase erbB-2 (Homo sapiens) (UniProt P04626). The assay is described as above. Conditions: 18-24 h, at 10 µM, stronger effect = lower value.
Sequence of Receptor tyrosine-protein kinase erbB-2 (Homo sapiens) (P04626 whole entry, looked up): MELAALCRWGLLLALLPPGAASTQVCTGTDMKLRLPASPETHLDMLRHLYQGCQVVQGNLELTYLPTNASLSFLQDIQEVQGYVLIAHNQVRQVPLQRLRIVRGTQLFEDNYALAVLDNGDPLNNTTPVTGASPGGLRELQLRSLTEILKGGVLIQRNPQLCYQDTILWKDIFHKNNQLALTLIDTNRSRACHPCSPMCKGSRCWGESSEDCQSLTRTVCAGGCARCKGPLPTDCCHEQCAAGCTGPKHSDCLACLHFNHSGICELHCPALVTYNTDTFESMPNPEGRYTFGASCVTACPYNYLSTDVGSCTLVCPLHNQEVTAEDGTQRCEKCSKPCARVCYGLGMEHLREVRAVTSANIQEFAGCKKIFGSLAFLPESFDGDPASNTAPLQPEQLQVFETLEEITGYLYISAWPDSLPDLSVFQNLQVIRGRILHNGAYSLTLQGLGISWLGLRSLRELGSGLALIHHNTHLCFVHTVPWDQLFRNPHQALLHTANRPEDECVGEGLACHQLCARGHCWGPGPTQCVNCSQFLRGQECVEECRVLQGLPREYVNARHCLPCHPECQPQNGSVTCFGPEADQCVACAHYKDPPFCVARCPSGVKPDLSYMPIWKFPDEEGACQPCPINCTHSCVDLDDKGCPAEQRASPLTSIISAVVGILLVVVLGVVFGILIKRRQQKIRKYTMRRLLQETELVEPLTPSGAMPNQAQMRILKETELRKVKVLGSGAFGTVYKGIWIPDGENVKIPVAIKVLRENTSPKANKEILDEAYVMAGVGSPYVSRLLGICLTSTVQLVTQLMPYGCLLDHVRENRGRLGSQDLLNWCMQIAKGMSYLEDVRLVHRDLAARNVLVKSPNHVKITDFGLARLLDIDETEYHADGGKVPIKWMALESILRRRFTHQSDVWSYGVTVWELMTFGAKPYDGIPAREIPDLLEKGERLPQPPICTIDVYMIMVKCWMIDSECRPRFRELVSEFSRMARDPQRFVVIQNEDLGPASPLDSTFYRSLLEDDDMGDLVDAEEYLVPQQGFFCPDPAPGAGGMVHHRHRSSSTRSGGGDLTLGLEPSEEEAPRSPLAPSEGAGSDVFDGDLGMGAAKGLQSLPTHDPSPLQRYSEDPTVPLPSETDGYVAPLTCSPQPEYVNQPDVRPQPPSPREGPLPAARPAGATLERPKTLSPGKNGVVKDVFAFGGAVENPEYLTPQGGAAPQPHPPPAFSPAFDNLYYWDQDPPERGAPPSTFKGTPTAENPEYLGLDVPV
The nature of assay [3]: SK-BR-3 cell growth inhibitors, pilot screen, 24 h, human (AID 572;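 active = viability at or below 10% of carrier control in both of two separate runs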;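 also: compound exposure lasted between 18 and 24 h rather than exactly 24 h; 100% = carrier-treated control wells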). The following applies: SK-BR-3 viability, CellTiter-Glo luminescence, at 10 µM, stronger effect = lower value. (Cellular ATP, detected with luciferase, serves as a proxy for viable cell number.)
The nature of assay [4]: HUVEC growth inhibition – cell-based, human, primary screen (AID 575;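 active = viability at or below 30% in both replicate assays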;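 also: 100% = median of untreated cell wells with 0.1% DMSO on each plate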). Conditions: HUVEC proliferation, CellTiter-Glo luminescence, 72 h; at 10 µM; stronger effect = lower value. An outline of the steps: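 System – primary HUVEC, no more than 12 passages · Medium – Low-serum (2% FBS) EBM, supplemented · Times – 72 h exposure, 37 °C, 5% CO2, 30 min RT equilibration · Measured by – luminescent ATP assay · Read-out – % viability relative to median vehicle-well signal on each plate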

A short description of assay [5]: growth inhibitors of H69AR lung tumor, primary screen, human, duplicate replicates (AID 580;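 active = viability at or under a set limit in both replicates, limit being median viability minus 3 SD, cut at about 48% in these data, passing the limit was not always enough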;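 also: 100% = mean luminescence of untreated wells and 0% = no signal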). The following applies: H69AR lung tumor cells viability, ATP luminescence, 72 h; at 10 µM; stronger effect = lower value.
The nature of assay [6]: reversal of MRP1-mediated doxorubicin resistance, pilot screen, H69AR cells, doxorubicin co-treatment (AID 601;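 active = viability loss from added drug above about 55%, and viability with drug at most 40%, in both replicates, limit read from the data, passing the limit was not always enough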). The following applies: CellTiter-Glo, 72 h, at 10 µM; for differential viability (reversal): stronger effect = higher value.
The nature of assay [7]: 384-well plate pilot, post-Golgi transport modulator project, inhibition of yeast transport mutant growth (AID 636; in the data active = inhibition above about 31%). Conditions: absorbance 615 nm, about 18 h, stronger effect = higher value.
Assay [8] is described as follows: growth suppression of yeast trafficking mutant, preliminary HTS, modulators of trafficking downstream of Golgi apparatus project, 1536-format plate, OD 615 nm (AID 637; in the data active = inhibition above about 30%). Conditions: yeast transport mutant growth, absorbance 615 nm, 18 h; stronger effect = higher value.
Where [9] appears, read: H69AR cells + 2 uM doxorubicin, measured here: viability with 2 uM doxorubicin, stronger effect = lower value.
The mark [10] stands for this setting: H69AR cells, compound alone cytotoxicity.

As a reminder, the viability is a read-out of living cells in per cent, often relative to untreated cells. By inhibition is commonly meant the change of the read-out against control, counted positive when it falls.

The source made the active and inactive calls.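 The calls were made as follows, unless noted: active = Her2 level under about 52% in both replicate screens, with viability over 70% of control (limit read from the data); inconclusive = Her2 under the limit in one screen only, or viability under 70%; inactive = Her2 level above the set limit.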

Take `COC(=O)C(C)NC(=O)C12CC3CC(CC(C3)C1)C2` (stereo not given): the viability in assay [1] was 92%; in assay [3], 92% (inactive); in assay [4], 107% (inactive); in assay [5] it was 99.7% (inactive); in assay [6] (setting [9]), 94.8%; in assay [6] (setting [10]), 99.7%. In addition, in assay [2], the Her2 level was 123% (inactive). The differential viability (reversal) in assay [6] (H69AR cells + 2 uM doxorubicin) was 4.86% (inactive). For the same compound, the inhibition in assay [7] was -1.54% (inactive); in assay [8] it was -5.33% (inactive).
For `CCCCN(CC)S(=O)(=O)c1ccc2c(c1)CCCN2C(C)=O`, the viability in assay [1] is 88%; in assay [3], 88% (inactive); in assay [4], 88.9% (inactive); in assay [5], 104% (inactive); in assay [6] (setting [9]), 103%; in assay [6] (setting [10]), 104%. For the same compound, the Her2 level in assay [2] is 79.5% (inactive). The differential viability (reversal) in assay [6] (H69AR cells + 2 uM doxorubicin) was 0.71% (inactive). Further, the inhibition was -2.37% (inactive) in assay [7] and 0.48% (inactive) in assay [8].
On to `Cc1c(C(=O)OCC(C)C)[nH]c2c1C(=O)CC(c1ccco1)C2` (stereo not given), for which the viability in assay [1] is 80.5%; in assay [3], 80.5% (inactive); in assay [4], 18.5% (active); in assay [5], 24.1% (active); in assay [6] (setting [9]), 46.6%; in assay [6] (setting [10]), 24.1%. In addition, in assay [2], the Her2 level is 58% (inactive). Also, in assay [6] (H69AR cells + 2 uM doxorubicin), the differential viability (reversal) was -22.6% (inactive). Moreover, the figures for the inhibition in assay [7] and in assay [8] were -1.2% (inactive) and -3.28% (inactive), respectively.
On to `Cc1nc2c(=O)oc3ccccc3c2n1-c1ccccc1`, for which the viability was 117% in assay [1]; 117% (inactive) in assay [3]; 107% (inactive) in assay [4]; 98.4% (inactive) in assay [5]; 85.1% in assay [6] (setting [9]); 98.4% in assay [6] (setting [10]). The Her2 level in assay [2] is 100% (inactive). Also, the differential viability (reversal) in assay [6] (H69AR cells + 2 uM doxorubicin) is 13.4% (inactive). Further, the figures for the inhibition in assay [7] and in assay [8] were -6.93% (inactive) and 2.74% (inactive), respectively.
For `CC(C)Cn1c(CN(Cc2ccccc2)Cc2ccccc2)nc2c1c(=O)n(C)c(=O)n2C`, the viability in assay [1] was 85.5%; in assay [3], 85.5% (inactive); in assay [4] it was 54.8% (inactive); in assay [5] it was 90.1% (inactive); in assay [6] (setting [9]), 88.9%; in assay [6] (setting [10]), 90.1%. Further, in assay [2], the Her2 level was 86.5% (inactive). Moreover, the differential viability (reversal) in assay [6] (H69AR cells + 2 uM doxorubicin) was 1.2% (inactive). The results for the inhibition in assay [7] and in assay [8] were -1.47% (inactive) and 3.93% (inactive), respectively.
In the case of `Cc1cc(=O)[nH]c(=S)n1-c1ccccc1`, the viability in assay [1] was 99.5%; in assay [3] it was 99.5% (inactive); in assay [4] it was 101% (inactive); in assay [5] it was 100% (inactive); in assay [6] (setting [9]), 82.6%; in assay [6] (setting [10]) it was 100%. In addition, the Her2 level in assay [2] is 74.5% (inactive). Also, the differential viability (reversal) in assay [6] (H69AR cells + 2 uM doxorubicin) was 17.7% (inactive). For the same compound, the inhibition in assay [7] is -7.03% (inactive); in assay [8], 3.33% (inactive).
As for `Cc1c(C(=O)O)c(-c2ccccc2)nn1-c1ccccc1`, the viability in assay [1] was 103%; in assay [3], 103% (inactive); in assay [4], 96.9% (inactive); in assay [5], 92.1% (inactive); in assay [6] (setting [9]), 87.5%; in assay [6] (setting [10]), 92.1%. Moreover, in assay [2], the Her2 level was 104% (inactive). The differential viability (reversal) in assay [6] (H69AR cells + 2 uM doxorubicin) is 4.64% (inactive). The inhibition is -2.99% (inactive) in assay [7] and -2.3% (inactive) in assay [8].
Take `CCNC(=O)N(C(=O)NCC)n1c(C)nnc1C`: the viability is 100% in assay [1]; 100% (inactive) in assay [3]; 105% (inactive) in assay [4]; 104% (inactive) in assay [5]; 85.3% in assay [6] (setting [9]); 104% in assay [6] (setting [10]). Moreover, in assay [2], the Her2 level was 90% (inactive). In assay [6] (H69AR cells + 2 uM doxorubicin), the differential viability (reversal) is 18.7% (inactive). Also, the figures for the inhibition in assay [7] and in assay [8] were -5.33% (inactive) and 1.48% (inactive), respectively.
In the case of `Cc1ccc(-c2c3c(=O)n(C)c(=O)n(C)c3cn2CCCN2CCOCC2)cc1`, the viability is 144% in assay [1]; 144% (inactive) in assay [3]; 103% (inactive) in assay [4]; 77.8% (inactive) in assay [5]; 82% in assay [6] (setting [9]); 77.8% in assay [6] (setting [10]). Also, in assay [2], the Her2 level was 102% (inactive). Besides, the differential viability (reversal) in assay [6] (H69AR cells + 2 uM doxorubicin) was -4.19% (inactive). Moreover, the inhibition in assay [7] is -7.5% (inactive); in assay [8], -0.95% (inactive).
Take `COCCOc1nc2ccccc2nc1C`: the viability in assay [1] is 126%; in assay [3], 126% (inactive); in assay [4], 88.4% (inactive); in assay [5] it was 87.6% (inactive); in assay [6] (setting [9]) it was 86.9%; in assay [6] (setting [10]), 87.6%. In assay [2], the Her2 level was 94% (inactive). For the same compound, the differential viability (reversal) in assay [6] (H69AR cells + 2 uM doxorubicin) is 0.7% (inactive). Moreover, the values for the inhibition in assay [7] and in assay [8] were -3.55% (inactive) and 4.19% (inactive), respectively.
As to `CS(=O)(=O)c1ccc2nc(NC(=O)C3C4C=CC(C4)C3C(=O)O)sc2c1` (stereo not given), the viability in assay [1] is 96%; in assay [3] it was 96% (inactive); in assay [4], 101% (inactive); in assay [5], 104% (inactive); in assay [6] (setting [9]), 90.3%; in assay [6] (setting [10]), 104%. For the same compound, the Her2 level in assay [2] is 154% (inactive). For the same compound, in assay [6] (H69AR cells + 2 uM doxorubicin), the differential viability (reversal) is 13.3% (inactive). Moreover, the inhibition in assay [7] is -2.5% (inactive); in assay [8], -12.8% (inactive).
In the case of `CCOC(=O)C1CCCN(c2c(N3CCN(c4ccccn4)CC3)c(=O)c2=O)C1` (stereo not given), the viability in assay [1] was 86.5%; in assay [3] it was 86.5% (inactive); in assay [4], 86.7% (inactive); in assay [5], 102% (inactive); in assay [6] (setting [9]) it was 86.5%; in assay [6] (setting [10]), 102%. Besides, in assay [2], the Her2 level was 104% (inactive). Also, the differential viability (reversal) in assay [6] (H69AR cells + 2 uM doxorubicin) was 15% (inactive). Also, the inhibition in assay [7] was 0% (inactive); in assay [8], -2.46% (inactive).
Take `CC1CCCCC1NC(=O)CCCc1nc2ccccc2c(=O)[nH]1` (stereo not given): the viability in assay [1] is 80.5%; in assay [3] it was 80.5% (inactive); in assay [4], 105% (inactive); in assay [5], 110% (inactive); in assay [6] (setting [9]), 96.2%; in assay [6] (setting [10]) it was 110%. Further, in assay [2], the Her2 level is 93.5% (inactive). Also, the differential viability (reversal) in assay [6] (H69AR cells + 2 uM doxorubicin) was 13.7% (inactive). Also, the inhibition in assay [7] was 0.27% (inactive); in assay [8], 2.46% (inactive).
As to `COc1ccc(NC(C)=O)cc1NC(=O)CN1CCN(c2ccccn2)CC1`, the viability in assay [1] was 96%; in assay [3], 96% (inactive); in assay [4], 96% (inactive); in assay [5], 85.6% (inactive); in assay [6] (setting [9]), 79.8%; in assay [6] (setting [10]), 85.6%. Also, the Her2 level in assay [2] is 116% (inactive). In assay [6] (H69AR cells + 2 uM doxorubicin), the differential viability (reversal) was 5.82% (inactive). Moreover, the inhibition was -1.87% (inactive) in assay [7] and -7.9% (inactive) in assay [8].
`O=C(Nc1cccc2ccccc12)N1CCOCC1`: the viability in assay [1] was 119%; in assay [3], 119% (inactive); in assay [4], 85.9% (inactive); in assay [5], 90.5% (inactive); in assay [6] (setting [9]), 98.9%; in assay [6] (setting [10]) it was 90.5%. Also, the Her2 level in assay [2] is 103% (inactive). The differential viability (reversal) in assay [6] (H69AR cells + 2 uM doxorubicin) is -8.41% (inactive). Moreover, the values for the inhibition in assay [7] and in assay [8] were -2.95% (inactive) and 11.3% (inactive), respectively.
`O=C(CSc1nc(O)c(Cc2ccccc2)c(=O)[nH]1)Nc1ccccc1`: the viability in assay [1] was 103%; in assay [3], 103% (inactive); in assay [4], 106% (inactive); in assay [5], 86.2% (inactive); in assay [6] (setting [9]), 85.9%; in assay [6] (setting [10]) it was 86.2%. The Her2 level in assay [2] was 97% (inactive). Also, the differential viability (reversal) in assay [6] (H69AR cells + 2 uM doxorubicin) is 0.23% (inactive). Moreover, the inhibition in assay [7] was -2.08% (inactive); in assay [8], -2.33% (inactive).
